Laboratory results: ChEMBL document CHEMBL1122546, “A potent multisubstrate analogue inhibitor of human thymidylate synthetase” (J Med Chem, 1984)

What was measured:
Thymidylate synthase [1] = molecular target: T1, Thymidylate synthase (Homo sapiens, UniProt P04818); assay: Inhibitory activity against human thymidylate synthase with variable concentration of dUMP and fixed N5,10-CH2-H4PteGlu (200 uM)
Thymidylate synthase [2] = molecular target: T1, Thymidylate synthase; assay: Inhibitory activity against human thymidylate synthase with variable concentration of N5, 10-CH2-H4PteGlu and fixed dUMP (100 uM)
Outline: (§1)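 HeLa-S3 TS purified on methotrexate–Sephadex. Tritium release from [5-3H]dUMP with dUMP fixed at 100 μM and CH2-H4PteGlu varied, in 150 mM Tris-HCl pH 7.5 with DTT, NaF, formaldehyde, BSA and sucrose. Reactions ran at 37 °C for 60 min, were stopped with TCA, treated with charcoal, and the supernatant counted. Apparent Ki from replots of double-reciprocal slopes (competitive) or intercepts (noncompetitive) against inhibitor concentration.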

[3] = Apparent Ki value for the inhibition of human thymidylate synthase in the presence of variable conc. of N5,10-CH2-H4PteGlu
Outline: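 Thymidylate synthase purified from HeLa-S3 cells by methotrexate–Sephadex chromatography. Tritium-release assay, 37 °C for 60 min, at pH 7.5 (Tris-HCl) with DTT, NaF, formaldehyde, BSA and sucrose. dUMP (with [5-3H]dUMP, 10:1) fixed at 100 μM; CH2-H4PteGlu varied. Inhibitor tested at several concentrations. Lineweaver–Burk plots; slopes (competitive) or intercepts (noncompetitive) replotted against inhibitor concentration.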

[4] = Apparent Ki value for the inhibition of human thymidylate synthase in the presence of variable conc. of dUMP
Outline: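 Enzyme is HeLa-S3 thymidylate synthase, purified on methotrexate–Sephadex. Tritium release from [5-3H]dUMP (10:1 with dUMP), with dUMP varied and CH2-H4PteGlu fixed at 200 μM. Tris-HCl pH 7.5 buffer with DTT, NaF, formaldehyde, BSA and sucrose; 37 °C, 60 min. Inhibitor at several concentrations; double-reciprocal slopes or intercepts replotted against inhibitor concentration.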

Thymidylate synthase [5] = molecular target: T1, Thymidylate synthase; assay: Km of dUMP for human thymidylate synthase with variable concentration of dUMP and fixed N5,10-CH2-H4PteGlu (200 uM)
[6] = Apparent Ki value for the inhibition of human thymidylate synthase in the presence of variable conc. of N5,10-CH2-H4PteGlu; Ki/Km; outline: as §1
[7] = Apparent Ki value for the inhibition of human thymidylate synthase in the presence of variable conc. of dUMP; Ki/Km

T1 sequence (P04818 whole entry): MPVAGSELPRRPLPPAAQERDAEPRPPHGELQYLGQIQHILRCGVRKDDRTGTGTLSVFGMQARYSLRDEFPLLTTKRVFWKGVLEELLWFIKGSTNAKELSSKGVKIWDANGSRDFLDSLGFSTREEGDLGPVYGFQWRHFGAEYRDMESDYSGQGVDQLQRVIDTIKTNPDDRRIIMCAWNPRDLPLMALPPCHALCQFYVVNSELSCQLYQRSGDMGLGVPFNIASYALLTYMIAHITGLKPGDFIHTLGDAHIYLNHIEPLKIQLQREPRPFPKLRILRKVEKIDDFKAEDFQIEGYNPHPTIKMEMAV

SMILES | Ki (Thymidylate synthase [1]) [µM] | Ki (Thymidylate synthase [2]) [µM] | Ratio [3] | Ratio [4] | Km (Thymidylate synthase [5]) [µM] | Ratio [6] | Ratio [7]
Nc1nc2c(c(=O)[nH]1)N(Cc1cn([C@H]3C[C@H](O)[C@@H](COP(O)O)O3)c(=O)[nH]c1=O)C(CNc1ccc(C(=O)NC(CCC(=O)O)C(=O)O)cc1)CC2 (some centres not stated) | 0.058 | 0.25 | 0.005 | 0.02 | – | – | –
O=c1ccn([C@H]2C[C@H](O)[C@@H](COP(=O)(O)O)O2)c(=O)[nH]1 [DEOXYURIDINE MONOPHOSPHATE] | – | – | – | – | 3 | – | –
Nc1nc2c(c(=O)[nH]1)N(Cc1cn([C@H]3C[C@H](O)[C@@H](CO)O3)c(=O)[nH]c1=O)C(CNc1ccc(C(=O)NC(CCC(=O)O)C(=O)O)cc1)CC2 (some centres not stated) | 150 | 240 | – | – | – | 4.8 | 50
CCOC(=O)CCC(NC(=O)c1ccc(N(CC2CCc3nc(N)[nH]c(=O)c3N2)N=O)cc1)C(=O)OCC (configuration not stated) | 240 | 150 | – | – | – | – | –
COP(=O)(O)OC[C@H]1O[C@@H](n2cc(CN3c4c(nc(N)[nH]c4=O)CCC3CNc3ccc(C(=O)NC(CCC(=O)O)C(=O)O)cc3)c(=O)[nH]c2=O)C[C@@H]1O (some centres not stated) | 120 | 700 | – | – | – | 14 | 40
CCOC(=O)CCC(NC(=O)c1ccc(N(CC2CCc3nc(N)nc(O)c3N2)N=O)cc1)C(=O)OCC (configuration not stated) | – | – | 3 | 80 | – | – | –
